Compound activity (PubChem)
beta cell repl = inducers of beta-cell replication in MIN6 cells. MIN6 cells proliferation, ATPlite luminescence, 48 h; cells starved in 0.2% serum; 100% = growth in 10% serum. proliferation, % at 10 µM. hit rate 0.29% among 330,000. AID 2380;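 active = compounds whose signal lies at least 3.5 SD above the mean of all wells on their plate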;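 also: 0% = DMSO-treated cells in low-serum medium and 100% = 10% serum control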
TLR4 MyD88 comp = TLR4-MyD88 interaction inhibition in cells | hit rate 0.18% among 200,000 | O00206+Q99836 | inhibition, % at 8.4 µM | HeLa CL3-4 TLR4/MyD88 BLA complementation, FRET ratio; in the data active = inhibition above about 25%;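 also: 0% = vehicle and 100% = reference inhibitor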
MC4R antagonist = human MC4R antagonism in cAMP assay. MC4R-expressing cells, MTII-stimulated cAMP, LANCE TR-FRET. inhibition, % at 6.5 µM. hit rate 0.48% among 360,000;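 active = inhibition above its plate's cutoff, the mean of tested wells on that plate plus 3 SD, cut at about 29% in these data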;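 also: 0% = Melanotan II alone and 100% = Melanotan II plus saturating MCL0020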
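Assay system: U2OS cells stably expressing human melanocortin 4 receptor (MC4R) / Dosing: 6.5 µM / Timing: compound 30 min, challenge 1 h, detection 1 h / Measured by: Eu-cAMP/anti-cAMP TR-FRET, emission 671 nm / Replicates: singlicate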
NOD2 RIPK2 PPI = inhibitors of human NOD2-RIPK2 interaction | inhibition, % at 4.98 µM | O43353 | hit rate 0.38% among 360,000 | CHO BLA complementation NOD2-RIPK2, CCF4 ratio; in the data active = inhibition above about 21%;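 also: 0% = vehicle only and 100% = reference blocker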
Target sequence (O43353 whole entry, looked up): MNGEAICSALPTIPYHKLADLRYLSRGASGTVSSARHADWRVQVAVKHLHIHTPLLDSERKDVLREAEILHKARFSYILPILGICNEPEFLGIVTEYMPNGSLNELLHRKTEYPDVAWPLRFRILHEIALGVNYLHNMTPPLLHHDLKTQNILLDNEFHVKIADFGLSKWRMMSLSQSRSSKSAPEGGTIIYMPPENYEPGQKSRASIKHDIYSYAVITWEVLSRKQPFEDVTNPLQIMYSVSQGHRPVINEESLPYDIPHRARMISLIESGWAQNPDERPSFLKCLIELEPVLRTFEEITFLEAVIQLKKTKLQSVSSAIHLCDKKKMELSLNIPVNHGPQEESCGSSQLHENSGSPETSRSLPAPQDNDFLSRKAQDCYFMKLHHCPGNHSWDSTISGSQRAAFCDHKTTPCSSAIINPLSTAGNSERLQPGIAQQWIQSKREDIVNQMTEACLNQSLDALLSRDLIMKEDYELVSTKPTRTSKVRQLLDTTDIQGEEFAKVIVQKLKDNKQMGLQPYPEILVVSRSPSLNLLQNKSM
TLR9-MyD88 block = TLR9-MyD88 interaction inhibition; CHO BLA complementation TLR9-MyD88, CCF4 FRET ratio; AID 504734; hit rate 0.21% among 340,000; inhibition, % at 4.98 µM; Q9NR96+Q99836;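 active = inhibition above the mean over all tested compounds plus 3 SD, cut at about 21% in these data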;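 also: 0% = DMSO only wells and 100% = clavulanate BLA inhibitor control wells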
MC4R barr agon = activates human MC4R beta-arrestin recruitment; P32245; U2OS MC4R beta-arrestin complementation, luminescence; percent of melanotan II response, DMSO zero; activation, % at 8.9 µM; hit rate 0.98% among 360,000; AID 540308;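 active = activation above a per-plate cutoff, the mean activation of sample wells on that plate plus 3 SD, cut at about 8% in these data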
cAMP nonselect = U2OS forskolin cAMP inhibition counter-screen; parental U2OS, LANCE TR-FRET; hit rate 26% among 1,600; AID 602193; inhibition, % at 6.5 µM; shares compounds with MC4R antagonist;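 active = mean inhibition over triplicates above the low-control well mean plus 3 SD, set per campaign, cut at about 13% in these data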;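 also: signal is single emission at 671 nm which falls as cellular cAMP rises; 0% = forskolin-stimulated wells and 100% = buffer without forskolin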
MC4R cAMP antag = human MC4R cAMP antagonism confirmation; shares compounds with MC4R antagonist; MC4R-expressing cells, MTII-stimulated cAMP, TR-FRET; inhibition, % at 6.5 µM; hit rate 27% among 1,600; AID 602195; in the data active = inhibition above about 29%;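 also: 0% = agonist stimulated wells alone and 100% = agonist stimulated wells plus saturating reference antagonist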
An asterisk follows results filed as active; . = not tested or not shown; ! = a repeat was not active. A selection: hits, their analogues and other compounds. The true share with any hit is near 2.1%.

SMILES	beta cell repl	TLR4 MyD88 comp	MC4R antagonist	NOD2 RIPK2 PPI	TLR9-MyD88 block	MC4R barr agon	cAMP nonselect	MC4R cAMP antag
COc1ccc(N2CCN(C(CNC(=O)C(=O)NCc3ccc4c(c3)OCO4)c3ccco3)CC2)cc1 (centres undefined)	-1.7	-8.8	29.0*	1.6	-6.1	2.8	4.1	-3.7
O=S(=O)(c1ccc(F)cc1)N1CCN(c2nc(-c3cccnc3)nc3ccccc23)CC1	-5.9	.	29.8*	0.6	-0.7	3.5	6.1	23.3
O=C(NC1CCc2ccccc21)c1cc(COc2ccc(F)cc2F)on1 (centres undefined)	-2.6	-16.2	-0.9	-0.4	7.4	-2.0	.	.
COc1cc(NC(=O)C2=C(N3CCOCC3)/C(=C/c3ccc(Cl)cc3)CC2)cc(OC)c1OC	-2.8	1.1	28.7*	-3.4	-6.8	0.5	-0.2	5.3
Cc1ccc(S(=O)(=O)Nc2nc(C)cc(NN)n2)cc1	-2.7	.	28.8*	-15.8	-5.3	-1.2	3.8	9.4
Cc1ccc(S(=O)(=O)NCC(NCc2ccc(F)cc2)c2ccccc2)cc1 (centres undefined)	-5.6	.	6.4	-5.7	-3.2	2.0	.	.
CCOc1cc(/C=C2\C(=O)N(c3cccc(C(F)(F)F)c3)C(=O)c3ccccc32)ccc1O	0.0	13.9	2.9	-3.1	10.6	-1.5	.	.
COc1ccccc1NC(=O)CSc1nnnn1C1CCCCC1	-2.4	.	29.8*	-16.6	0.4	3.1	0.9	2.9
N#CCC(=O)N/N=C/c1cccc(Oc2ccccc2)c1	1.0	-4.6	4.2	2.2	-10.2	0.3	.	.
Cc1ccc(S(=O)(=O)NCC(=O)OCc2csc(-c3ccccc3)n2)cc1	0.0	0.8	29.5*	0.8	-20.1	1.6	14.9*	27.6
Oc1[nH]c2ccccc2c1N=Nc1ccccn1	.	.	-19.4	-10.4	-4.1	-1.5	.	.
CS(=O)(=O)c1ccc(Cl)c(NC(=O)COC(=O)CNC(=O)c2ccc(Br)o2)c1	0.6	-1.8	32.2*	-2.3	8.3	0.5	2.3	3.9
O=C(O)CSc1nc2ccccc2nc1Cc1ccccc1F	-0.2	.	30.8*	-5.3	0.8	-2.0	-0.5	7.0
CCC(=O)OCCNc1cc(SCCC(=O)OC)c2nonc2c1[N+](=O)[O-]	-2.9	-1.9	14.3	-9.1	-4.7	0.7	.	.
CCN(CC)S(=O)(=O)c1ccc(N2CCOCC2)c(NC(=O)c2ccccc2F)c1	5.5	4.4	30.4*	-1.7	9.0	-3.1	3.0	18.1
O=C(COC(=O)c1ccc(F)c(S(=O)(=O)N2CCOCC2)c1)Nc1ccc2c(c1)OCO2	-3.0	.	1.8	-8.8	-4.9	1.5	.	.
CCCCC(=O)OCC(=O)c1cc(C)n(-c2c(C)n(C)n(-c3ccccc3)c2=O)c1C	-2.9	-3.8	30.7*	-0.7	-9.9	0.3	0.1	0.3
CCCC(NC(=O)Cc1c(C)c2c(cc(C)c3c(C)coc32)oc1=O)C(=O)O (centres undefined)	-1.7	.	6.0	7.0	1.2	-0.3	.	.
COc1ccc(-c2ccc(C(=O)Nc3cccc(C(F)(F)F)c3)c3occc23)c(C)c1	.	.	7.2	-3.0	.	-1.9	.	.
O=C(COc1cccc2c1CCNC2=O)Nc1ccc(Cl)cc1	-3.2	.	29.0*	-3.2	-17.9	-3.8	5.2	0.1
O=C(Cc1ccc(F)cc1)NCCc1cnc[nH]1	-0.5	.	31.5*	3.3	2.2	-0.3	-0.7	-15.3
Cc1cc(C)n(-c2nnc(NC34CC5CC(CC(C5)C3)C4)nn2)n1	0.0	-19.5	29.5*	-0.3	5.0	-0.5	-2.3	0.1
NC(=NCCCCCCN=C(N)/N=C(\N)Nc1ccc(Cl)cc1)/N=C(\N)Nc1ccc(Cl)cc1	-8.0	.	80.3*!	10.3	4.2	2.1	-11.2	71.0*
CC(Sc1nnc(NC2CC2)s1)C(=O)Nc1ccc(N2CCOCC2)cc1 (centres undefined)	3.5	.	13.7	-9.7	4.2	-2.5	.	.
COc1ccccc1/C=C/C=C(\C#N)C(=O)NC(C)c1ccccc1 (centres undefined)	0.0	.	8.2	4.7	-18.5	2.1	.	.
SMILES	beta cell repl	TLR4 MyD88 comp	MC4R antagonist	NOD2 RIPK2 PPI	TLR9-MyD88 block	MC4R barr agon	cAMP nonselect	MC4R cAMP antag
CC1=C(C(=O)OCc2ccccc2)N2C(=O)[C@@H](NC(=O)COc3ccccc3)[C@H]2SC1	-3.4	.	5.0	-1.3	-9.9	1.4	.	.
CCOC(=O)c1c(-c2ccccc2)csc1NC(=O)CSc1ccccc1	-3.8	-12.7	19.6	-7.8	-3.8	0.0	.	.
CSc1nnc(NC(=O)c2nc(S(=O)(=O)Cc3ccccc3F)ncc2Cl)s1	-7.8	.	40.7*	7.2	5.4	-2.2	17.5*	38.0*
COCC(=O)N1CCC(Oc2ccc(C(=O)N(C)C3CCCCC3)cc2)CC1	2.2	.	-2.0	0.4	2.6	0.5	.	.
COc1cccc(C(=O)Nc2sc(C(C)C)cc2C(N)=O)c1OC	-1.1	.	29.9*	0.4	-9.2	0.2	2.0	20.1
Cc1ccccc1CNC(=O)c1ccc(Cl)c([N+](=O)[O-])c1	-2.4	1.8	30.7*	1.8	2.2	-1.5	20.0*	41.5*
O=C(OC1CCOC1=O)c1cc(-c2ccc(Cl)cc2)nc2ccccc12 (centres undefined)	1.4	3.9	35.1*	5.2	0.0	-0.4	17.4*	23.3
CCC[C@@H](CNC)NC[C@H](Cc1ccccc1)NCCCCc1ccccc1	-9.2	.	4.4	2.9	1.2	0.4	.	.
Cc1ccc(C(=O)O)cc1NC(=O)Nc1ccc2c(c1)OCO2	1.1	-7.2	30.4*	-6.9	-5.6	2.1	1.9	-0.5
CC(C)(C)NC(=O)N1CCn2cccc2C1c1ccccc1F (centres undefined)	1.6	-4.2	30.4*	-1.3	-6.3	0.9	3.6	1.3
CCC(C)N(C(=O)CSc1ccc(NC(C)=O)cc1)C1CCS(=O)(=O)C1 (centres undefined)	0.6	0.7	6.4	2.8	-7.5	-3.2	.	.
C/C(=N\Nc1nc2ccccc2[nH]1)c1ccc(N2CCOCC2)cc1	-6.5	-3.3	2.3	-3.4	3.1	1.7	.	.
CCN1CCN(CCCNC(=O)c2ccccc2NC(=O)C2=C(C)OCCS2)CC1	-1.9	.	14.8	-10.9	-4.6	1.9	.	.
COc1ccc(/C=C/C(=O)c2ccc([N+](=O)[O-])o2)cc1	-7.9	.	30.1*	-2.7	1.3	-2.6	7.8	7.2
CC(C)NS(=O)(=O)c1ccc(CCC(=O)N2CCC(C(N)=O)CC2)cc1	-2.0	7.4	30.9*	8.5	-10.2	0.3	3.6	8.8
